Data reported in ChEMBL document CHEMBL4346672, “Antimicrobial and KPC/AmpC inhibitory activity of functionalized benzosiloxaboroles” (Eur J Med Chem, 2019).
≈ marks a conversion by molar mass, not a printed value. Calls of active or inactive are those of the source. No cut-off for these calls is given here.

Tested on: Staphylococcus aureus
Assay: Antibacterial activity against Staphylococcus aureus ATCC 6538P assessed as diameter of zone inhibition measured after 18 hrs by CLSI disc diffusion method
Type: functional
Details: not given
In short: (§1)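 Disc diffusion on Mueller-Hinton II agar. Compounds dissolved in DMSO. Strains stored at -80 °C and subcultured twice on tryptic soy agar before testing. Inhibition zones read after 35 °C, 18 h.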

Row | SMILES | diameter of the inhibition zone (DIZ)
1 | C[Si]1(C)OB(O)c2cccc(F)c21 | 25 mm

Tested on: Pseudomonas aeruginosa
Assay: Antibacterial activity against Pseudomonas aeruginosa ATCC 27853 measured after 18 hrs by CLSI broth dilution method
Type: functional
Details: ATCC 27853, 18 h
In short: (§2)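 Broth MIC in Mueller-Hinton II broth following CLSI, compounds dissolved in DMSO. Strains subcultured twice on tryptic soy agar before testing. Growth read after 35 °C, 18 h.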

Row | MIC | SMILES
2 | > 400 µg/mL | C[Si]1(C)OB(O)c2cccc(F)c21

Tested on: Serratia marcescens
Assay: Antibacterial activity against Serratia marcescens ATCC 13880 measured after 18 hrs by CLSI broth dilution method
Type: functional
Details: ATCC 13880, 18 h
In short: as §2

Row | MIC | SMILES
3 | > 400 µg/mL | C[Si]1(C)OB(O)c2cccc(F)c21

Tested on: not listed separately
Assay: Dissociation constant, pKa1 of compound in 0.1 M NaOH by potentiometric analysis
Type: physicochemical
Details: not given

Row | pKa | SMILES
4 | 7.2 | C[Si]1(C)OB(O)c2cccc(F)c21

Tested on: Candida parapsilosis
Assay: Antifungal activity against Candida parapsilosis ATCC 22019 assessed as decrease in fungal cell growth at 0.78 to 12.5 mg/L incubated for 24 hrs by CLSI broth dilution method
Type: functional
Details: Lodderomyces parapsilosis, ATCC 22019, 24 h
In short: (§3)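 Yeast broth dilution in RPMI 1640 with 2% glucose, compounds in DMSO. Yeasts pre-grown on Sabouraud dextrose agar. Growth read after 35 °C, 24 h.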

Row | MIC | SMILES
5 | 100 µg/mL (≈ 510 µM) | C[Si]1(C)OB(O)c2cccc(F)c21

Tested on: Meyerozyma guilliermondii
Assay: Antifungal activity against Candida guilliermondii IBA 155 assessed as decrease in fungal cell growth at 0.78 to 12.5 mg/L incubated for 24 hrs by CLSI broth dilution method
Type: functional
Details: IBA 155, 24 h
In short: as §3

Row | MIC | SMILES
6 | 12.5 µg/mL (≈ 63.8 µM) | C[Si]1(C)OB(O)c2cccc(F)c21

Tested on: Candida albicans
Assay: Antifungal activity against Candida albicans ATCC 90028 assessed as diameter of zone inhibition incubated for 24 hrs by CLSI disc diffusion method
Type: functional
Details: not given
In short: (§4)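 Yeast disc diffusion on Mueller-Hinton agar supplemented with 2% glucose and 0.5 mg/L methylene blue. Compounds in DMSO. Yeasts subcultured on Sabouraud dextrose agar before testing. Zones read after 35 °C, 24 h.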

Row | SMILES | diameter of the inhibition zone (DIZ)
7 | C[Si]1(C)OB(O)c2cccc(F)c21 | 24 mm

Tested on: Candida parapsilosis
Assay: Antifungal activity against Candida parapsilosis ATCC 22019 assessed as diameter of zone inhibition incubated for 24 hrs by CLSI disc diffusion method
Type: functional
Details: not given
In short: as §4

Row | SMILES | diameter of the inhibition zone (DIZ)
8 | C[Si]1(C)OB(O)c2cccc(F)c21 | 20 mm

Tested on: Candida tropicalis
Assay: Antifungal activity against Candida tropicalis IBA 171 assessed as diameter of zone inhibition incubated for 24 hrs by CLSI disc diffusion method
Type: functional
Details: not given
In short: as §4

Row | SMILES | diameter of the inhibition zone (DIZ)
9 | C[Si]1(C)OB(O)c2cccc(F)c21 | 14 mm

Tested on: Meyerozyma guilliermondii
Assay: Antifungal activity against Candida guilliermondii IBA 155 assessed as diameter of zone inhibition incubated for 24 hrs by CLSI disc diffusion method
Type: functional
Details: not given
In short: as §4

Row | SMILES | diameter of the inhibition zone (DIZ)
10 | C[Si]1(C)OB(O)c2cccc(F)c21 | 30 mm

Tested on: Pichia kudriavzevii
Assay: Antifungal activity against Candida krusei ATCC 6258 assessed as diameter of zone inhibition incubated for 24 hrs by CLSI disc diffusion method
Type: functional
Details: not given
In short: as §4

Row | SMILES | diameter of the inhibition zone (DIZ)
11 | C[Si]1(C)OB(O)c2cccc(F)c21 | 18 mm

Tested on: Staphylococcus aureus
Assay: Antibacterial activity against Staphylococcus aureus ATCC 6538P measured after 18 hrs by CLSI broth dilution method
Type: functional
Details: not given
In short: as §2

Row | MIC | SMILES
12 | 50 µg/mL (≈ 255 µM) | C[Si]1(C)OB(O)c2cccc(F)c21

Tested on: Enterococcus faecalis
Assay: Antibacterial activity against Enterococcus faecalis ATCC 29212 measured after 18 hrs by CLSI broth dilution method
Type: functional
Details: ATCC 29212, 18 h
In short: as §2

Row | MIC | SMILES
13 | 200 µg/mL (≈ 1020 µM) | C[Si]1(C)OB(O)c2cccc(F)c21

Tested on: Enterococcus faecium
Assay: Antibacterial activity against Enterococcus faecium ATCC 6057 measured after 18 hrs by CLSI broth dilution method
Type: functional
Details: ATCC 6057, 18 h
In short: as §2

Row | MIC | SMILES
14 | 200 µg/mL (≈ 1020 µM) | C[Si]1(C)OB(O)c2cccc(F)c21

Tested on: Staphylococcus epidermidis
Assay: Antibacterial activity against Staphylococcus epidermidis ATCC 12228 assessed as diameter of zone inhibition measured after 18 hrs by CLSI disc diffusion method
Type: functional
Details: not given
In short: as §1

Row | SMILES | diameter of the inhibition zone (DIZ)
15 | C[Si]1(C)OB(O)c2cccc(F)c21 | 39 mm

Tested on: Enterococcus faecalis
Assay: Antibacterial activity against Enterococcus faecalis ATCC 29212 assessed as diameter of zone inhibition measured after 18 hrs by CLSI disc diffusion method
Type: functional
Details: not given
In short: as §1

Row | SMILES | diameter of the inhibition zone (DIZ)
16 | C[Si]1(C)OB(O)c2cccc(F)c21 | 13 mm

Tested on: Enterococcus faecium
Assay: Antibacterial activity against Enterococcus faecium ATCC 6057 assessed as diameter of zone inhibition measured after 18 hrs by CLSI disc diffusion method
Type: functional
Details: not given
In short: as §1

Row | SMILES | diameter of the inhibition zone (DIZ)
17 | C[Si]1(C)OB(O)c2cccc(F)c21 | 12 mm

Tested on: Bacillus subtilis
Assay: Antibacterial activity against Bacillus subtilis ATCC 6633 assessed as diameter of zone inhibition measured after 18 hrs by CLSI disc diffusion method
Type: functional
Details: not given
In short: as §1

Row | SMILES | diameter of the inhibition zone (DIZ)
18 | C[Si]1(C)OB(O)c2cccc(F)c21 | 28 mm

Tested on: Klebsiella pneumoniae
Assay: Antibacterial activity against Klebsiella pneumoniae ATCC 13883 measured after 18 hrs by CLSI broth dilution method
Type: functional
Details: ATCC 13883, 18 h
In short: as §2

Row | MIC | SMILES
19 | > 400 µg/mL | C[Si]1(C)OB(O)c2cccc(F)c21

Tested on: Proteus mirabilis
Assay: Antibacterial activity against Proteus mirabilis ATCC 12453 measured after 18 hrs by CLSI broth dilution method
Type: functional
Details: ATCC 12453, 18 h
In short: as §2

Row | MIC | SMILES
20 | 200 µg/mL (≈ 1020 µM) | C[Si]1(C)OB(O)c2cccc(F)c21

Tested on: Enterobacter cloacae
Assay: Antibacterial activity against Enterobacter cloacae DSM 6234 measured after 18 hrs by CLSI broth dilution method
Type: functional
Details: DSM 6234, 18 h
In short: as §2

Row | MIC | SMILES
21 | > 400 µg/mL | C[Si]1(C)OB(O)c2cccc(F)c21

Tested on: Bordetella bronchiseptica
Assay: Antibacterial activity against Bordetella bronchiseptica ATCC 4617 measured after 18 hrs by CLSI broth dilution method
Type: functional
Details: ATCC 4617, 18 h
In short: as §2

Row | MIC | SMILES
22 | 200 µg/mL (≈ 1020 µM) | C[Si]1(C)OB(O)c2cccc(F)c21

Tested on: Acinetobacter baumannii
Assay: Antibacterial activity against Acinetobacter baumannii ATCC 19606 measured after 18 hrs by CLSI broth dilution method
Type: functional
Details: ATCC 19606, 18 h
In short: as §2

Row | MIC | SMILES
23 | 200 µg/mL (≈ 1020 µM) | C[Si]1(C)OB(O)c2cccc(F)c21

Tested on: Stenotrophomonas maltophilia
Assay: Antibacterial activity against Stenotrophomonas maltophilia ATCC 13637 measured after 18 hrs by CLSI broth dilution method
Type: functional
Details: ATCC 13637, 18 h
In short: as §2

Row | MIC | SMILES
24 | 200 µg/mL (≈ 1020 µM) | C[Si]1(C)OB(O)c2cccc(F)c21

Tested on: Burkholderia cepacia
Assay: Antibacterial activity against Burkholderia cepacia ATCC 25416 measured after 18 hrs by CLSI broth dilution method
Type: functional
Details: ATCC 25416, 18 h
In short: as §2

Row | MIC | SMILES
25 | > 400 µg/mL | C[Si]1(C)OB(O)c2cccc(F)c21

Tested on: Escherichia coli
Assay: Antibacterial activity against Escherichia coli ATCC 25922 assessed as diameter of zone inhibition measured after 18 hrs by CLSI disc diffusion method
Type: functional
Details: not given
In short: as §1

Row | SMILES | diameter of the inhibition zone (DIZ)
26 | C[Si]1(C)OB(O)c2cccc(F)c21 | 17 mm

Tested on: Proteus mirabilis
Assay: Antibacterial activity against Proteus mirabilis ATCC 12453 assessed as diameter of zone inhibition measured after 18 hrs by CLSI disc diffusion method
Type: functional
Details: not given
In short: as §1

Row | SMILES | diameter of the inhibition zone (DIZ)
27 | C[Si]1(C)OB(O)c2cccc(F)c21 | 16 mm

Tested on: Acinetobacter baumannii
Assay: Antibacterial activity against Acinetobacter baumannii ATCC 19606 assessed as diameter of zone inhibition measured after 18 hrs by CLSI disc diffusion method
Type: functional
Details: not given
In short: as §1

Row | SMILES | diameter of the inhibition zone (DIZ)
28 | C[Si]1(C)OB(O)c2cccc(F)c21 | 11 mm

Tested on: Burkholderia cepacia
Assay: Antibacterial activity against Burkholderia cepacia ATCC 25416 assessed as diameter of zone inhibition measured after 18 hrs by CLSI disc diffusion method
Type: functional
Details: not given
In short: as §1

Row | SMILES | diameter of the inhibition zone (DIZ)
29 | C[Si]1(C)OB(O)c2cccc(F)c21 | inactive

Tested on: Bordetella bronchiseptica
Assay: Antibacterial activity against Bordetella bronchiseptica ATCC 4617 assessed as diameter of zone inhibition measured after 18 hrs by CLSI disc diffusion method
Type: functional
Details: not given
In short: as §1

Row | SMILES | diameter of the inhibition zone (DIZ)
30 | C[Si]1(C)OB(O)c2cccc(F)c21 | inactive

Tested on: Escherichia coli
Assay: Antibacterial activity against Escherichia coli ATCC 25922 assessed as fold reduction of MIC in presence of efflux pump inhibitor PAbetaN incubated for 18 hrs by CLSI broth microdilution method
Type: functional
Details: not given
In short: (§5)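 MICs determined with and without PAβN at 50 mg/L in Mueller-Hinton broth containing 1 mM MgSO₄. 2-fold serial dilutions per CLSI. Fold change taken from the paired MICs after 35 °C, 18 h.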

Row | SMILES | fold change (FC)
31 | C[Si]1(C)OB(O)c2cccc(F)c21 | 32

Tested on: Klebsiella pneumoniae
Assay: Antibacterial activity against Klebsiella pneumoniae ATCC 13883 assessed as fold reduction of MIC in presence of efflux pump inhibitor PAbetaN incubated for 18 hrs by broth microdilution method
Type: functional
Details: not given
In short: as §5

Row | SMILES | fold change (FC)
32 | C[Si]1(C)OB(O)c2cccc(F)c21 | 16

Tested on: Proteus mirabilis
Assay: Antibacterial activity against Proteus mirabilis ATCC 12453 assessed as fold reduction of MIC in presence of efflux pump inhibitor PAbetaN incubated for 18 hrs by broth microdilution method
Type: functional
Details: not given
In short: as §5

Row | SMILES | fold change (FC)
33 | C[Si]1(C)OB(O)c2cccc(F)c21 | 2

Tested on: Stenotrophomonas maltophilia
Assay: Antibacterial activity against Stenotrophomonas maltophilia ATCC 13637 assessed as fold reduction of MIC in presence of efflux pump inhibitor PAbetaN incubated for 18 hrs by broth microdilution method
Type: functional
Details: not given
In short: as §5

Row | SMILES | fold change (FC)
34 | C[Si]1(C)OB(O)c2cccc(F)c21 | 8

Tested on: Klebsiella pneumoniae
Details: ATCC 13883

Row | SMILES | DIZ
35 | C[Si]1(C)OB(O)c2cccc(F)c21 | inactive

Tested on: Serratia marcescens
Details: ATCC 13880

Row | SMILES | DIZ
36 | C[Si]1(C)OB(O)c2cccc(F)c21 | inactive
